Source: ChEMBL document CHEMBL4765454, “Betulinic acid derived amides are highly cytotoxic, apoptotic and selective” (Eur J Med Chem, 2020)
Activity calls are given as the source filed them. The rule behind the calls is not given here.

Columns and labels:
A-375 [1] = experiment: Cytotoxicity against human A-375 cells assessed as reduction in cell viability incubated for 72 hrs by SRB assay; type: functional, cell-based; conditions: Homo sapiens, A-375, 72 h; read-out: EC50
A-375 [2] = experiment: Cell cycle arrest in human A375 cells assessed as accumulation at S phase measured after 48 hrs by propidium iodide staining based flow cytometry (reference value: 31.3%); type: functional
NIH3T3 = experiment: Cytotoxicity against mouse NIH3T3 cells assessed as reduction in cell viability incubated for 72 hrs by SRB assay; type: cell-based; conditions: Mus musculus, NIH3T3, 72 h; read-out: EC50
FaDu = experiment: Cytotoxicity against human FaDu cells assessed as reduction in cell viability incubated for 72 hrs by SRB assay; type: functional, cell-based; conditions: Homo sapiens, FaDu, 72 h; read-out: EC50
A-375 [3] = experiment: Cell cycle arrest in human A375 cells assessed as accumulation at subG1 phase measured after 48 hrs by propidium iodide staining based flow cytometry (reference value: 0.57%); type: functional
A-375 [4] = experiment: Cell cycle arrest in human A375 cells assessed as accumulation at G2/M phase measured after 24 hrs by propidium iodide staining based flow cytometry (reference value: 7.48%); type: functional
A-375 [5] = experiment: Induction of apoptosis in human A375 cells at 3 uM measured after 24 hrs by microscopic analysis; type: functional, cell-based
Summary of the method: (§1)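 A375 cells treated at 3.0, 4.8 or 6.2 µM and inspected by light microscopy after 24 h or 48 h. Cell number and morphology were scored for apoptotic features: shrinkage, strangulation and blebbing.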

A-375 [6] = experiment: Induction of apoptosis in human A375 cells assessed as cell shrinkage at 3 uM measured after 48 hrs by microscopic analysis; type: functional, cell-based; summary of the method: as §1
A2780 = experiment: Cytotoxicity against human A2780 cells assessed as reduction in cell viability incubated for 72 hrs by SRB assay; type: functional, cell-based; conditions: Homo sapiens, A2780, 72 h; read-out: EC50
A-375 [7] = experiment: Cell cycle arrest in human A375 cells assessed as accumulation at G2/M phase measured after 48 hrs by propidium iodide staining based flow cytometry (reference value: 10.83%); type: functional
A-375 [8] = experiment: Induction of apoptosis in human A375 cells assessed as viable cells at 3 uM measured after 48 hrs by Annexin V-FITC/propidium iodide staining based flow cytometry (reference value: 92.723%); type: functional; conditions: read-out: Activity
[9] = Selectivity ratio of EC50 for mouse NIH3T3 cells to EC50 for human FaDu cells
A-375 [10] = experiment: Induction of apoptosis in human A375 cells assessed as blebbing at 3 uM measured after 48 hrs by microscopic analysis; type: functional, cell-based; summary of the method: as §1
A-375 [11] = experiment: Induction of apoptosis in human A375 cells assessed as viable cells at 3 uM measured after 24 hrs by Annexin V-FITC/propidium iodide staining based flow cytometry (reference value: 90.123%); type: functional; conditions: read-out: Activity
A-375 [12] = experiment: Induction of apoptosis in human A375 cells assessed as necrotic cells at 3 uM measured after 24 hrs by Annexin V-FITC/propidium iodide staining based flow cytometry (reference value: 0.331%); type: functional
A-375 [13] = experiment: Cell cycle arrest in human A375 cells assessed as accumulation at G1 phase measured after 24 hrs by propidium iodide staining based flow cytometry (reference value: 44.59%); type: functional
A-375 [14] = experiment: Induction of apoptosis in human A375 cells assessed as early apoptotic cells at 3 uM measured after 48 hrs by Annexin V-FITC/propidium iodide staining based flow cytometry (reference value: 1.622%); type: functional
HT-29 = experiment: Cytotoxicity against human HT-29 cells assessed as reduction in cell viability incubated for 72 hrs by SRB assay; type: functional, cell-based; conditions: Homo sapiens, HT-29, 72 h; read-out: EC50
A-375 [15] = experiment: Cell cycle arrest in human A375 cells assessed as accumulation at subG1 phase measured after 24 hrs by propidium iodide staining based flow cytometry (reference value: 0.46%); type: functional
A-375 [16] = experiment: Induction of apoptosis in human A375 cells assessed as necrotic cells at 3 uM measured after 48 hrs by Annexin V-FITC/propidium iodide staining based flow cytometry (reference value: 0.547%); type: functional
A-375 [17] = experiment: Induction of apoptosis in human A375 cells assessed as early apoptotic cells at 3 uM measured after 24 hrs by Annexin V-FITC/propidium iodide staining based flow cytometry (reference value: 2.194%); type: functional
A-375 [18] = experiment: Cell cycle arrest in human A375 cells assessed as accumulation at S phase measured after 24 hrs by propidium iodide staining based flow cytometry (reference value: 47.46%); type: functional
MCF7 = experiment: Cytotoxicity against human MCF7 cells assessed as reduction in cell viability incubated for 72 hrs by SRB assay; type: functional, cell-based; conditions: Homo sapiens, MCF7, 72 h; read-out: EC50
A-375 [19] = experiment: Induction of apoptosis in human A375 cells assessed as strangulation at 3 uM measured after 48 hrs by microscopic analysis; type: functional, cell-based; summary of the method: as §1
[20] = Selectivity ratio of EC50 for mouse NIH3T3 cells to EC50 for human HT-29 cells; type: toxicity; conditions: NIH3T3 cells versus HT-29 cells, read-out: Ratio EC50
A-375 [21] = experiment: Induction of apoptosis in human A375 cells assessed as late apoptotic cells at 3 uM measured after 48 hrs by Annexin V-FITC/propidium iodide staining based flow cytometry (reference value: 5.108%); type: functional
[22] = Selectivity ratio of EC50 for mouse NIH3T3 cells to EC50 for human A2780 cells; type: toxicity; conditions: NIH3T3 cells versus A2780 cells, read-out: Ratio EC50
A-375 [23] = experiment: Cell cycle arrest in human A375 cells assessed as accumulation at G1 phase measured after 48 hrs by propidium iodide staining based flow cytometry (reference value: 57.3%); type: functional
[24] = Selectivity ratio of EC50 for mouse NIH3T3 cells to EC50 for human MCF7 cells; type: toxicity; conditions: NIH3T3 cells versus MCF7 cells, read-out: Ratio EC50
A-375 [25] = experiment: Induction of apoptosis in human A375 cells assessed as late apoptotic cells at 3 uM measured after 24 hrs by Annexin V-FITC/propidium iodide staining based flow cytometry (reference value: 7.352%); type: functional
A-375 [26] = experiment: Induction of apoptosis in human A375 cells assessed as necrotic cells at 6.2 uM measured after 24 hrs by Annexin V-FITC/propidium iodide staining based flow cytometry (reference value: 0.331%); type: functional
A-375 [27] = experiment: Induction of apoptosis in human A375 cells assessed as strangulation at 6.2 uM measured after 48 hrs by microscopic analysis; type: functional, cell-based; summary of the method: as §1
A-375 [28] = experiment: Induction of apoptosis in human A375 cells assessed as late apoptotic cells at 6.2 uM measured after 24 hrs by Annexin V-FITC/propidium iodide staining based flow cytometry (reference value: 7.352%); type: functional
A-375 [29] = experiment: Induction of apoptosis in human A375 cells at 6.2 uM measured after 24 hrs by microscopic analysis; type: functional, cell-based; summary of the method: as §1
A-375 [30] = experiment: Induction of apoptosis in human A375 cells assessed as blebbing at 6.2 uM measured after 48 hrs by microscopic analysis; type: functional, cell-based; summary of the method: as §1
A-375 [31] = experiment: Induction of apoptosis in human A375 cells assessed as early apoptotic cells at 6.2 uM measured after 48 hrs by Annexin V-FITC/propidium iodide staining based flow cytometry (reference value: 1.622%); type: functional
A-375 [32] = experiment: Induction of apoptosis in human A375 cells assessed as viable cells at 6.2 uM measured after 48 hrs by Annexin V-FITC/propidium iodide staining based flow cytometry (reference value: 92.723%); type: functional; conditions: read-out: Activity
A-375 [33] = experiment: Induction of apoptosis in human A375 cells assessed as cell shrinkage at 6.2 uM measured after 48 hrs by microscopic analysis; type: functional, cell-based; summary of the method: as §1
A-375 [34] = experiment: Induction of apoptosis in human A375 cells assessed as early apoptotic cells at 6.2 uM measured after 24 hrs by Annexin V-FITC/propidium iodide staining based flow cytometry (reference value: 2.194%); type: functional
A-375 [35] = experiment: Induction of apoptosis in human A375 cells assessed as necrotic cells at 6.2 uM measured after 48 hrs by Annexin V-FITC/propidium iodide staining based flow cytometry (reference value: 0.547%); type: functional
A-375 [36] = experiment: Induction of apoptosis in human A375 cells assessed as late apoptotic cells at 6.2 uM measured after 48 hrs by Annexin V-FITC/propidium iodide staining based flow cytometry (reference value: 5.108%); type: functional
A-375 [37] = experiment: Induction of apoptosis in human A375 cells assessed as viable cells at 6.2 uM measured after 24 hrs by Annexin V-FITC/propidium iodide staining based flow cytometry (reference value: 90.123%); type: functional; conditions: read-out: Activity

Row | Structure (SMILES) | EC50 (A-375 [1]) | Activity (A-375 [2]) | EC50 (NIH3T3) | EC50 (FaDu) | Activity (A-375 [3]) | Activity (A-375 [4]) | EC50 (A2780) | Activity (A-375 [7]) | Ratio EC50 [9] | Activity (A-375 [13]) | EC50 (HT-29) | Activity (A-375 [15]) | Activity (A-375 [18]) | EC50 (MCF7) | selectivity ratio [20] | selectivity ratio [22] | Activity (A-375 [23]) | selectivity ratio [24] | further results
1 | C=C(C)[C@@H]1CC[C@]2(C(=O)Nc3cncc4ccccc34)CC[C@]3(C)[C@H](CC[C@@H]4[C@@]5(C)CC[C@H](OC(C)=O)C(C)(C)[C@@H]5CC[C@]43C)[C@@H]12 | 1.48 µM | 34.84% | > 135 µM | 2.26 µM | 23.32% | 0% | 2.16 µM | 0% | 59.7 | 61.06% | > 30 µM | 2.38% | 36.56% | 4.65 µM | 4.5 | 62.5 | 41.85% | 29 | Activity (A-375 [5]): Active; Activity (A-375 [6]): Active; viability at 3 µM (A-375 [8]): 33.2%; Activity (A-375 [10]): Active; viability at 3 µM (A-375 [11]): 83.5%; Activity (A-375 [12]): 0.351%; Activity (A-375 [14]): 44.309%; Activity (A-375 [16]): 1.115%; Activity (A-375 [17]): 8.551%; Activity (A-375 [19]): Active; Activity (A-375 [21]): 21.382%; Activity (A-375 [25]): 9.649%
2 | C=C(C)[C@@H]1CC[C@]2(C(=O)NCc3ccccc3)CC[C@]3(C)[C@H](CC[C@@H]4[C@@]5(C)C[C@H](OC(C)=O)[C@H](OC(C)=O)C(C)(C)[C@@H]5CC[C@]43C)[C@@H]12 | 3.14 µM | 21.92% | > 70 µM | 5.4 µM | 25.69% | 0% | 4.42 µM | 0% | 13 | 63.76% | 20.7 µM | 5.98% | 30.27% | 11.3 µM | 3.4 | 15.8 | 52.38% | 6.2 | Activity (A-375 [26]): 0.667%; Activity (A-375 [27]): Active; Activity (A-375 [28]): 7.93%; Activity (A-375 [29]): Active; Activity (A-375 [30]): Active; Activity (A-375 [31]): 44.187%; viability at 6.2 µM (A-375 [32]): 34.3%; Activity (A-375 [33]): Active; Activity (A-375 [34]): 9.546%; Activity (A-375 [35]): 1.449%; Activity (A-375 [36]): 20.078%; viability at 6.2 µM (A-375 [37]): 81.9%
